An excerpt weighted towards active compounds, which were near 1.8% of everything screened.
Apaf-1 inh: blocks human Apaf-1 apoptosome activity | O14727 | reconstituted apoptosome caspase-3 activity, DEVD-Rh110 fluorescence | inhibition, % at 20 µM | actives 0.71% (n = 330,000) | AID 489030; active = inhibition of at least 40% at 20 µM;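 note: plate controls were DMSO wells for no effect and DEVD-CHO caspase inhibitor wells for full effect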
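Material: reconstituted apoptosome with Apaf-1, cytochrome c, caspase-9, procaspase-3, dATP / Buffer or medium: pH 7.5 Hepes buffer with CHAPS, BSA, DTT / Also added: cytochrome c with DEVD-Rh110 / Schedule: compound with Apaf-1, dATP, procaspase-3 30 min, then 50 min reaction, room temperature / Technique: rhodamine 110 fluorescence at Ex 480/Em 540 nm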
Fh CTSL1 inh: counter-screen for PFM18AAP inhibitors: inhibitors of F. hepatica cathepsin L1; recombinant F. hepatica cathepsin L1, Z-Leu-Arg-MCA fluorescence; inhibition, % at 5.96 µM; actives 0.49% (n = 300,000); AID 1906;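 active = inhibition above the mean of all tested compounds plus 3 SD, set per screening campaign, cut at about 17% in these data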;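 note: 0% = plate median of test compound wells and 100% = 1 µM Z-Phe-Ala-diazomethylketone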
PAD4 inh: PAD4 (human) enzyme inhibition; actives 0.41% (n = 330,000); recombinant PAD4, RCA probe fluorescence polarization; inhibition, % at 6.36 µM;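 active = percent inhibition above a cutoff equal to the mean of all tested compounds plus 3 SD, cut at about 15% in these data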;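 note: 0% = PAD4 with RCA probe and DMSO and 100% = probe without PAD4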
TDP2 inh: TDP2 (human) inhibition, absorbance primary screen; AID 720702; actives 0.34% (n = 370,000); recombinant TDP2, T5PNP hydrolysis, p-nitrophenol absorbance 415 nm; inhibition, % at 12.8 µM;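 active = inhibition above the mean of all tested compounds plus 3 SD, set per campaign, cut at about 25% in these data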;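 note: 0% = DMSO with enzyme and 100% = buffer with substrate but no TDP2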
Target sequence (O95551 whole entry, looked up): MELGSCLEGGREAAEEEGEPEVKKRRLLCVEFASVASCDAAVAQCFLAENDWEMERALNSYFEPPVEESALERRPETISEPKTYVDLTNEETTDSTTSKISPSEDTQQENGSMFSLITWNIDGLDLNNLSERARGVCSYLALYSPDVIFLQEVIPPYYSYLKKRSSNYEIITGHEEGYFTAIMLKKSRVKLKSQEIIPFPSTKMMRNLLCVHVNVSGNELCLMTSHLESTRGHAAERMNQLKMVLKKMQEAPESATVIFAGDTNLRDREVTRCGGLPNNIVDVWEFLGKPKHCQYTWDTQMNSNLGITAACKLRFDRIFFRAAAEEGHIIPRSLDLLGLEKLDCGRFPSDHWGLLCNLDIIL
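test system = human TDP2 enzyme | input = TDP2 enzyme at 120 nM final | medium = 50 mM Tris-HCl pH 7.5 with Mg2+, KCl, DTT, BSA | also added = T5PNP substrate, 5 mM | times = 2 h at 37 °C | technique = epi absorbance | benchmarks = high control without enzyme, low control DMSO plus TDP2 | replication = each compound tested once, singlicate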
GSTO1 counter: counter-screen for RBBP9 inhibitors: inhibitors of human GSTO1; P78417; recombinant GSTO1, activity-based probe fluorescence polarization; AID 1974; inhibition, % at 5.96 µM; actives 1.1% (n = 300,000);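 active = inhibition above the campaign mean inhibition plus 3 SD, cut at about 35% in these data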;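 note: 0% = GSTO1-1 with DMSO and 100% = wells lacking GSTO1-1 enzyme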
Target sequence (P78417 whole entry, looked up): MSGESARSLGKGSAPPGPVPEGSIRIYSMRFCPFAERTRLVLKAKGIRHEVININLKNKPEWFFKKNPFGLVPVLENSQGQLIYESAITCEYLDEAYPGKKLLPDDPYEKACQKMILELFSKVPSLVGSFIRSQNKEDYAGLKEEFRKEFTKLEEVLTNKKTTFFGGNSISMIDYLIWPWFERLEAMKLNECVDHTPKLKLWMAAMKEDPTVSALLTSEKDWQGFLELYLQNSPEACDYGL
GSTO1 inh conf: GSTO1 (human) inhibition, confirmation. shares compounds with GSTO1 counter. recombinant GSTO1, probe fluorescence polarization. inhibition, % at 5.96 µM. actives 54% (n = 2,400). AID 2176;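 active = inhibition above the primary screen's cutoff, its mean inhibition plus 3 SD, cut at about 35% in these data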;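 note: loss of polarization as inhibitors block binding of rhodamine sulfonate ester activity probe; 0% = GSTO1 with DMSO and 100% = wells lacking GSTO1 enzyme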
GSTO1 recomb ABPP: blocks recombinant human glutathione S-transferase omega 1. shares compounds with GSTO1 counter. recombinant GSTO1, gel ABPP SE-Rh probe fluorescence. inhibition, % at 1 µM. actives 30% (n = 130);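 active = inhibition of the enzyme GSTO1 above about 75%, limit read from the data; inactive = inhibition below that limit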
The depositor's hits bear a star; x = not tested or not shown.

SMILES	Apaf-1 inh	Fh CTSL1 inh	PAD4 inh	TDP2 inh	GSTO1 counter	GSTO1 inh conf	others
S=C(Nc1cccc2ccccc12)Nc1cccc2ccccc12	x	x	x	-3.0	x	x
Clc1cc(Br)ccc1OCCN1CCOCC1	-1.1	-2.3	-5.1	5.9	2.4	x
C=CCc1cccc(/C=N/NC(=O)CNc2ccccc2OC)c1O	24.2	2.3	0.6	-14.5	3.1	x
COC(C[C@@H]1O[C@H]1[C@H](O)[C@@H](C)OCc1ccccc1)OC	4.1	-1.7	1.4	x	39.8*	6.5
OCC1OC(C(N=Nc2ccccc2)=NNc2ccccc2)C(O)C1O (stereo not given)	x	x	x	-5.1	x	x
NS(=O)(=O)c1ccc(CCNC(=O)C2COc3ccccc3O2)cc1 (stereo not given)	3.6	x	x	6.4	x	x
O=C1C(Cl)=C(Nc2ccccc2)C(=O)c2ccccc21	x	5.7	1.6	-4.5	101.8*	89.7*
N#CC(C#N)=C1NC2(CCCCC2)Cc2ccccc21	1.8	-0.2	-6.3	13.1	3.6	x
CN(c1ccc(NC(=O)CCc2c[nH]c3ccccc23)cc1)c1ccccn1	x	x	x	7.0	x	x
COc1ccc(Cn2ccc3ccc(-c4ccc5ccn(Cc6ccc(C#N)cc6)c5c4)cc32)cc1	x	x	x	3.6	x	x
CCN=c1scc(C)n1/N=C/c1cc(Br)c(O)c(Br)c1	7.3	6.2	-2.0	-3.7	46.2*	21.2
O=Cc1ccc(-c2cccs2)s1	x	x	x	-11.2	x	x
O=[N+]([O-])c1ccc(N(CC2CO2)S(=O)(=O)c2ccccc2)cc1 (stereo not given)	4.2	4.4	3.0	-3.8	85.2*	91.6*	GSTO1 recomb ABPP=53.0
O=C(O)C1=NN(c2cc(Cl)c(S(=O)(=O)O)cc2Cl)C(=O)C1	x	x	x	2.4	x	x
O=C(NC1C(=O)NNC1c1ccccc1)c1ccccc1 (stereo not given)	19.8	-2.2	-11.2	15.0	7.9	x
Cc1ccc(C)n1-c1ccc(N(C)C)cc1	12.0	-0.7	0.0	20.9	46.0*	5.9
COc1ccc(-n2c(COc3ccccc3)nnc2SCC(=O)Nc2ccc(OCc3ccccc3)cc2)cc1	x	x	x	-8.6	x	x
CCOC(=O)C1CCCN(c2cc(NCCCO)c([N+](=O)[O-])c3nonc23)C1 (stereo not given)	40.5*	1.6	-0.2	-12.4	8.2	x
O=C(Nc1nc(-c2ccccn2)cs1)c1cc2ccccc2o1	10.6	-1.1	-6.2	-0.3	48.1*	38.9*
Cc1ccc(C)c(NC(=S)Nc2cccc3cnccc23)c1	95.7*	0.3	-4.0	6.8	11.2	x
COc1cc(C2Nc3cccc4cccc(c34)N2)cc(OC)c1OC(C)=O	40.6*	1.1	-6.8	-2.9	48.8*	3.7
O=C(Nc1ccccc1)c1ccc2nc(-c3ccco3)c(-c3ccco3)nc2c1	60.0*	4.4	-18.6	2.8	57.3*	12.8
Cc1ccc(O)c(N=CC2=C(O)c3ccccc3C2=O)c1	27.6	-0.3	3.8	4.9	68.4*	25.7
CC(CCN1CCC(C(O)(c2ccccc2)c2ccccc2)CC1)Oc1ccc(C#N)c(F)c1 (stereo not given)	x	x	x	-4.8	x	x
CCOC(=O)c1nn(-c2ccc(C)cc2)c(=O)c2c(N)scc12	36.9	16.8*	-10.0	6.4	27.5	x
SMILES	Apaf-1 inh	Fh CTSL1 inh	PAD4 inh	TDP2 inh	GSTO1 counter	GSTO1 inh conf	others
Cc1ccc(S(=O)(=O)N(CC2CO2)c2cccc([N+](=O)[O-])c2)cc1 (stereo not given)	-2.3	2.0	-1.5	1.8	96.7*	96.6*	GSTO1 recomb ABPP=59.0
CS(=O)(=O)N1CCC(C(=O)NCC2COc3ccccc3O2)CC1 (stereo not given)	x	x	x	2.2	x	x
Cc1ccc(C(=O)NCCn2c(N)c(C#N)c3nc4ccccc4nc32)cc1	10.5	0.1	-6.5	5.2	27.8	x
COC(=O)C(CN)CN1C(=O)c2ccccc2C1=O (stereo not given)	x	x	x	10.0	x	x
CN(C)[C@H]1CCN(c2ccc3c(c2)O[C@@H]2CCN(C2)S3(=O)=O)C1	x	x	x	3.6	x	x
NC(=O)COC(=O)C1c2ccccc2Oc2ccccc21	5.3	4.8	2.1	1.3	7.2	x
COc1ccc(C[C@H]2CN3C(=NC[C@@H]3Cc3ccc(O)cc3)N2CCNC(=O)c2ccc(C)c(Br)c2)cc1	33.4	-1.5	-4.8	1.4	-1.6	x
O=C(CCl)N=c1sccn1Cc1ccc(Cl)cc1Cl	12.2	13.3	1.1	3.6	75.9*	90.8*
NC1=NC(=O)/C(=C/c2ccc(Br)cc2)S1	6.5	2.2	-0.4	2.0	-2.8	x
O=C(NN1C(=O)c2ccccc2NC1c1ccc([N+](=O)[O-])o1)c1ccccc1 (stereo not given)	0.6	7.5	-4.9	-8.8	44.1*	6.2
Cc1ccc(S(=O)(=O)c2c(N)n(-c3ccccc3)c3nc4ccccc4nc23)cc1	13.5	-0.8	-1.8	-9.9	7.3	x
O=S1(=O)CCO[C@H]2Cc3ccccc3[C@H]2N1Cc1cccc(Cl)c1	9.5	0.8	3.1	-4.7	6.4	x
Cc1ccc(S(=O)(=O)N2CCCC(C(=O)Nc3c(C)n(C)n(-c4ccccc4)c3=O)C2)cc1 (stereo not given)	x	x	x	0.4	x	x
Cc1ccc2nc(/C(C#N)=C/c3ccc(O)c(O)c3)[nH]c2c1	12.9	7.4	-18.5	-3.7	46.1*	50.7*
CC(C)(C)c1cc[n+](C2=C([O-])c3ccccc3C(=O)/C2=N\S(=O)(=O)c2ccccc2)cc1	8.9	11.1	-3.0	9.1	86.5*	81.0*
Oc1ccc2ccccc2c1C1Nc2cccc3cccc(c23)N1	-8.2	-3.1	-4.0	x	41.9*	24.2
COc1cc(/C=C2\S/C(=N/S(=O)(=O)c3ccccc3)NC2=O)c([N+](=O)[O-])cc1OC	12.3	5.7	-15.2	7.6	38.1*	31.3
Cc1cccc(CN[C@@H]2CC[C@@]34CCCN3C(=O)CCC[C@H]4C2)c1	x	x	x	6.5	x	x
NS(=O)(=O)c1ccc(CCNC(=O)NC2(C(F)(F)F)Oc3ccccc3O2)cc1	-1.3	1.9	-1.0	2.1	47.5*	2.1
